The test system of test [1] is PBMC. The experiment in a line: Induction of IL6 production in human PBMC at 1 ug/ml after 48 hrs by ELISA. It is filed as functional. In outline:
(§1)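 PBMCs were isolated from heparinized venous blood by Ficoll-Hypaque density gradient centrifugation. Cells were cultured at 1 × 10^6/mL in RPMI 1640 with 10% fetal calf serum, with or without compound at 1 or 10 µg/mL, for 48 h at 37 °C. Cytokines in the culture supernatants were measured by commercial ELISA kits.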

Test [2] relates to PBMC. The experiment in a line: Induction of IL6 production in human PBMC at 10 ug/ml after 48 hrs by ELISA. It is filed as functional. In outline:
as §1
On the technique in general: An ELISA detects its analyte on a solid surface through an enzyme-linked reagent.

In test [3] the test system is PBMC. The experiment in a line: Induction of IL12 production in human PBMC at 1 ug/ml after 48 hrs by ELISA. It is filed as functional. A digest of the protocol: as §1
The test system of test [4] is PBMC. In words: Induction of IL12 production in human PBMC at 10 ug/ml after 48 hrs by ELISA. In kind it is functional. A digest of the protocol:
as §1

Test [5] relates to PBMC. The experiment in a line: Induction of TNFalpha production in human PBMC at 1 ug/ml after 48 hrs by ELISA. In kind it is functional. In outline:
as §1

The test system of test [6] is PBMC. The experiment in a line: Induction of TNFalpha production in human PBMC at 10 ug/ml after 48 hrs by ELISA. It is filed as functional. A digest of the protocol:
as §1

In test [7] the test system is PBMC. The experiment in a line: Induction of IFN-gamma production in human PBMC at 1 ug/ml after 48 hrs by ELISA. In kind it is functional, cell-based. In outline: as §1
Test [8] concerns PBMC. The experiment in a line: Induction of IFN-gamma production in human PBMC at 10 ug/ml after 48 hrs by ELISA. It is filed as functional, cell-based. In outline: as §1
Test [9] concerns PBMC. In words: Induction of IL4 production in human PBMC at 1 ug/ml after 48 hrs by ELISA. In kind it is functional, cell-based. A digest of the protocol: as §1
In test [10] the test system is PBMC. The experiment in a line: Induction of IL4 production in human PBMC at 10 ug/ml after 48 hrs by ELISA. In kind it is functional, cell-based. A digest of the protocol: as §1
For test [11], the system named is PBMC. The experiment in a line: Induction of IL10 production in human PBMC at 1 ug/ml after 48 hrs by ELISA. In kind it is functional, cell-based. In outline:
as §1

For test [12], the system named is PBMC. The experiment in a line: Induction of IL10 production in human PBMC at 10 ug/ml after 48 hrs by ELISA. It is filed as functional, cell-based. In outline:
as §1

Active and inactive are the calls of the source. No cut-off for these calls is given here.

In the case of `C[C@@H]1[C@H]2C3=CC[C@@H]4[C@@]5(C)CC[C@@H](O)C(C)(C)[C@@H]5CC[C@@]4(C)[C@]3(C)CC[C@@]2(C)[C@@H](O)C[C@H]1C(=O)O` [TRIPTOCALLIC ACID A], the Activity was 705.7 pg/mL in the test on PBMC [1]; 10.6 pg/mL with PBMC [2]; less than 7.8 pg/mL with PBMC [3]; less than 7.8 pg/mL in the test on PBMC [4]; less than 7.8 pg/mL with PBMC [5]; less than 7.8 pg/mL with PBMC [6]. For the same compound, the outcome in the test on PBMC [7], with PBMC [8], in the test with PBMC [9], with PBMC [10], in the test on PBMC [11] and in the test on PBMC [12] was inactive.
In the case of `CC1(C)[C@H](O)CC[C@]2(C)[C@H]3CC=C4[C@@H]5C[C@](C)(C(=O)O)C[C@H](O)[C@]5(C)CC[C@@]4(C)[C@]3(C)CC[C@@H]12` [TRIPTOCALLIC ACID D], the Activity with PBMC [1] is 793.2 pg/mL; in the test on PBMC [2] it was less than 7.8 pg/mL; in the test on PBMC [3], less than 7.8 pg/mL; with PBMC [4], less than 7.8 pg/mL; with PBMC [5] it was less than 7.8 pg/mL; in the test on PBMC [6] it was less than 7.8 pg/mL. Also, the result with PBMC [7], in the test with PBMC [8], in the test on PBMC [9], in the test on PBMC [10], with PBMC [11] and in the test on PBMC [12] was inactive.
`CC1(C)C(=O)CC[C@]2(C)[C@H]3CC=C4[C@@H]5C[C@]6(C)C[C@@H](OC6=O)[C@]5(C)CC[C@@]4(C)[C@]3(C)CC[C@@H]12` [WILFORLIDE B]: the Activity is 1477.6 pg/mL in the test with PBMC [1]; 451.1 pg/mL in the test on PBMC [2]; less than 7.8 pg/mL with PBMC [3]; less than 7.8 pg/mL in the test on PBMC [4]; less than 7.8 pg/mL in the test on PBMC [5]; less than 7.8 pg/mL in the test on PBMC [6]. Moreover, the result in the test on PBMC [7], in the test with PBMC [8], with PBMC [9], with PBMC [10], with PBMC [11] and in the test on PBMC [12] was inactive.

Source of the values: ChEMBL document CHEMBL1148955, “Chemical constituents from the Colombian medicinal plant Maytenus laevis” (2004).
